Experimental data gathered from unrelated publications.
Lines come from different studies, so protocols differ. In brackets after ≈: the same amount, converted by molar mass.
Organism: Pseudomonas aeruginosa

Compound	observed	technique	strain	concentration	time	quantity	value
CC(C)(C)OC(=O)N1CCN(c2cc(C(=O)NCC(=O)O)ccc2NC(=O)c2cc(Br)c(Br)[nH]2)CC1	microbial growth	broth dilution	ATCC27853	–	–	MIC	> 32 µg/mL
CC1(C)S[C@@H]2[C@H](NC(=O)[C@H](N)c3ccccc3)C(=O)N2[C@H]1C(=O)O	microbial growth	broth dilution	ATCC27853	–	–	MIC	8 µg/mL (≈ 22.9 µM)
COc1cc(C=Nc2ccc([N+](=O)[O-])cc2)ccc1O	microbial growth	disc diffusion	–	2000 µg/mL	24 h	inhibition zone	14.2 mm
COc1cc(C#CC(=O)C2CCCCC2)ccc1O	microbial growth	absorbance	–	100 µM	24 h	activity vs control	80%
CC1CCC(C(C)C)C(OC(=O)C=Cc2ccc(O)c(O)c2)C1 (stereo not drawn)	microbial growth	broth dilution	ATCC27853	–	–	MIC	2 µg/mL (≈ 6.28 µM)
COc1cc(C=Nc2ccc(Cl)cc2Cl)ccc1O	microbial growth	disc diffusion	–	2000 µg/mL	24 h	inhibition zone	14.4 mm
Cl.O=C(O)CNC(=O)c1ccc(NC(=O)c2cc(Br)c(Br)[nH]2)c(N2CCNCC2)c1	microbial growth	broth dilution	ATCC27853	–	–	MIC	> 32 µg/mL
COc1cc(C#CC(=O)c2ccccc2Cl)ccc1O	microbial growth	absorbance	–	10 µM	24 h	activity vs control	98%
CC(C)(C)OC(=O)N[C@H]1CCN(c2cc(C(=O)NCC(=O)O)ccc2NC(=O)c2cc(Br)c(Br)[nH]2)C1	microbial growth	broth dilution	ATCC27853	–	–	MIC	> 32 µg/mL
COc1cc(C#CC(O)c2ccccc2)ccc1O (stereo not drawn)	microbial growth	absorbance	–	100 µM	24 h	activity vs control	82%
CC(C)(O/N=C(\C(=O)N[C@@H]1C(=O)N2C(C(=O)[O-])=C(C[n+]3ccccc3)CS[C@H]12)c1csc(N)n1)C(=O)O	microbial growth	broth dilution	ATCC27853	–	20 h	MIC	1 µg/mL (≈ 1.83 µM)
COc1cc(Cc2cnc(N)nc2N)cc(OC)c1OC	microbial growth	broth dilution	ATCC27853	–	–	MIC	8 µg/mL (≈ 27.6 µM)
Cc1[nH]c(C(=O)Nc2ccc(C(=O)NCC(=O)O)cc2N2CC[C@@H](NC(=O)OC(C)(C)C)C2)c(Cl)c1Cl	microbial growth	broth dilution	ATCC27853	–	–	MIC	> 32 µg/mL
COc1cc(C#CC(=O)CC(C)C)ccc1O	microbial growth	absorbance	–	100 µM	24 h	activity vs control	87%
COc1cc(C=Nc2ccc(C)cc2Cl)ccc1O	microbial growth	disc diffusion	–	2000 µg/mL	24 h	inhibition zone	12.7 mm
Cc1[nH]c(C(=O)Nc2ccc(C(=O)NCC(=O)O)cc2N2CCNCC2)c(Cl)c1Cl.Cl	microbial growth	broth dilution	ATCC27853	–	–	MIC	> 32 µg/mL
COc1cccc(C(=O)C#Cc2ccc(O)c(OC)c2)c1	microbial growth	absorbance	–	100 µM	24 h	activity vs control	82%
CN[C@H](CC(C)C)C(=O)N[C@H]1C(=O)N[C@@H](CC(N)=O)C(=O)N[C@H]2C(=O)N[C@H]3C(=O)N[C@H](C(=O)N[C@H](C(=O)O)c4cc(O)cc(O)c4-c4cc3ccc4O)[C@H](O)c3ccc(c(Cl)c3)Oc3cc2cc(c3O[C@@H]2O[C@H](CO)[C@@H](O)[C@H](O)[C@H]2O[C@H]2C[C@](C)(N)[C@H](O)[C@H](C)O2)Oc2ccc(cc2Cl)[C@H]1O	microbial killing	–	ATCC47085	–	–	MBC	1000 µg/mL (≈ 690 µM)
O=C(C=Cc1ccc(O)c(O)c1)OCCc1ccccc1	microbial growth	broth dilution	ATCC27853	–	–	MIC	64 µg/mL (≈ 225 µM)
Cl.N[C@H]1CCN(c2cc(C(=O)NCC(=O)O)ccc2NC(=O)c2cc(Br)c(Br)[nH]2)C1	microbial growth	broth dilution	ATCC27853	–	–	MIC	> 32 µg/mL
O=C(C=Cc1ccc(O)c(O)c1)Oc1cccc2cccnc12	microbial growth	broth dilution	ATCC27853	–	–	MIC	4 µg/mL (≈ 13 µM)
COc1cc(C#C[C@H](O)CC(C)C)ccc1O	microbial growth	absorbance	–	100 µM	24 h	activity vs control	98%
Cc1[nH]c(C(=O)Nc2ccc(C(=O)NCC(=O)O)cc2N2CCN(C(=O)OC(C)(C)C)CC2)c(Cl)c1Cl	microbial growth	broth dilution	ATCC27853	–	–	MIC	> 32 µg/mL
COc1cc(C#CC(=O)c2cccc(C)c2)ccc1O	microbial growth	absorbance	–	10 µM	24 h	activity vs control	98%
Cc1[nH]c(C(=O)Nc2ccc(C(=O)NCC(=O)O)cc2N2CC[C@@H](N)C2)c(Cl)c1Cl.Cl	microbial growth	broth dilution	ATCC27853	–	–	MIC	> 32 µg/mL
COc1cc(C#CC(=O)c2ccc(C(F)(F)F)cc2)ccc1O	microbial growth	absorbance	–	10 µM	24 h	activity vs control	102%
COc1cc(C=Nc2cccc(O)c2)ccc1O	microbial growth	disc diffusion	–	2000 µg/mL	24 h	inhibition zone	14.5 mm
